The source of these data is PubChem BioAssay AID704 (The Scripps Research Institute Molecular Screening Center, 2007).

The inhibition is the drop in the measured response relative to a control, in per cent.

The structures appear in SMILES notation. In all, about 97,000 compounds went through this assay and about 770 (0.79%) were called active. This excerpt belongs to a sample that is enriched for actives. Unmarked numbers belong to inactive results.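 The calls were made as follows: active = inhibition above the screen-wide mean plus 3 SD (cut at about 35% in these data); inactive = the rest.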

Protein Rev (Human immunodeficiency virus type 1 group M subtype B (isolate WMJ22)), sequence (P05866 whole entry, looked up): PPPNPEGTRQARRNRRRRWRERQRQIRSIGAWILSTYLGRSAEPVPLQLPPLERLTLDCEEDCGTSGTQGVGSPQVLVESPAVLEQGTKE

For this assay, the target named is Protein Rev (Human immunodeficiency virus type 1 group M subtype B (isolate WMJ22)) (UniProt P05866). Briefly: HIV-1 Rev-RRE binding inhibitors, primary screen, biochemical, FRET, protein-RNA interaction (AID 704). The conditions noted are these: Rev peptide-RRE RNA binding, at 8 µM, hits give high values. The essentials:
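assay system = Cy5-tagged RRE RNA duplex with fluorescein-tagged Rev peptide | incubation = 5 + 15 min at 25 °C | also added = labelled Rev peptide | measure = % inhibition of FRET ratio versus controls | benchmarks = DMSO wells as 0% and neomycin B wells as 100% inhibition | measured by = FRET fluorescence readout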
Turning to `NC1=NC(=O)C2(COC(c3ccccc3Cl)OC2)S1` (stereo not drawn), the inhibition was 1.07%.

For `COc1ccc(CNC(=O)C2CCC(CNc3c(N4CCOCC4)c(=O)c3=O)CC2)cc1` (stereo not drawn), the inhibition was -0.22%.

Take `C=CCNc1cnn(-c2ccc(C)cc2)c(=O)c1Cl`: the inhibition is -1.57%.

Turning to `Cc1ccc(-n2c(C)cc(/C=N/Nc3ccc([N+](=O)[O-])cn3)c2C)c(C)c1`, the inhibition was 31.5%.

As to `CCCN1CC=C2C(C#N)=C(N)C(C#N)(C#N)C(c3cc(OC)ccc3OC)C2C1` (stereo not drawn), the inhibition was 71.8% (active).

Regarding `C=CCc1ccc(OCCOc2cccc(/C=N/n3cnnc3)c2)c(OC)c1`, the inhibition is -0.22%.

As to `O=c1c2ccccc2nc2n1C(CSCc1cccc(C(F)(F)F)c1)CS2` (stereo not drawn), the inhibition was 5.83%.

Turning to `Cc1ccc(-n2c(C)cc(/C=C(\C#N)C(=O)NCC3CCCO3)c2C)cc1` (stereo not drawn), the inhibition was -6.05%.

In the case of `Cc1ccc(S(=O)(=O)/N=C(/Nc2ccccn2)c2ccc(Cl)cc2)cc1`, the inhibition is 3.03%.

Turning to `COCCCNCC(=O)Nc1sc(C)c(C)c1C(=O)OC`, the inhibition is 1.88%.

On to `CCN(CC)c1ccc2oc(=O)c(C)nc2c1`, for which the inhibition was 121% [fluorescence artefact?] (active).

As to `CC1=NN(c2cccc(Cl)c2)C(=O)C12CC(C)=C(C)CS2` (stereo not drawn), the inhibition is 16.6%.

On to `CC(CN1CCOCC1)c1ccccc1` (stereo not drawn), for which the inhibition was 10.4%.

Regarding `COc1ccc(-c2cc(C3CCN(c4ncccc4[N+](=O)[O-])CC3)[nH]n2)cc1`, the inhibition is 15.1%.

With `O=C(c1cc2c(s1)CCC2)N1CCN(c2ccccc2)CC1`, the inhibition was -4.48%.

In the case of `CCOC(=O)C1=C(C)NC2=C(C(=O)CC(C)(C)C2)C1c1ccsc1` (stereo not drawn), the inhibition was 0.96%.

With `COc1ccc(CN(CC(=O)NC2CCCC2)C(=O)CCC(=O)Nc2cc(C)on2)cc1`, the inhibition was -2.37%.

In the case of `Cc1c(C#N)c(NC(=O)c2ccccc2)n(Cc2ccccc2)c1C`, the inhibition was 2.3%.

In the case of `CCOC(=O)c1[nH]c2ccc(C)cc2c1N=C(C)N(C)C`, the inhibition was 7.68%.

Regarding `Cc1cc(N2CCN(S(=O)(=O)c3ccc(C)c(C)c3)CC2)c2ccccc2n1`, the inhibition was 16.5%.

In the case of `O=C(COc1ccc(/C=N/NS(=O)(=O)c2ccccc2)cc1)NCCc1ccccc1`, the inhibition is 6.41%.

`COC(=O)/C(NC(C)=O)=C(\C)c1ccc(Cl)cc1`: the inhibition is 1.2%.

Consider `CCOC(=O)c1cc2n(c1N)-c1ccccc1C2=O`, for which the inhibition was 107% [fluorescence artefact?] (active).

As to `Cc1ccccc1NC(=O)c1ccccc1`, the inhibition was 3.87%.

As to `Cc1cccc(N(CC(=O)Nc2ccc(-c3nc4ccc(C)cc4s3)cc2)S(C)(=O)=O)c1`, the inhibition was 1.45%.

Turning to `O=C(/C=C/c1cc2c(cc1Br)OCO2)NCc1ccc(Cl)cc1`, the inhibition was 7.84%.

Consider `O=S(=O)(N1CCCCC1)N1CCNCC1`, for which the inhibition is 0.92%.

Regarding `Cc1nnc(NC(=O)Cn2c(=O)sc3ccccc32)s1`, the inhibition was 2.18%.

`Cc1cccc(-c2nc3c(c(SCC(=O)N4CCOCC4)n2)CCCC3)c1`: the inhibition is 12.4%.

As to `CCCC(=O)n1nc(-c2ccccc2)nc1N`, the inhibition is 0.74%.

For the molecule `COC(=O)C1=C(C)OC(N)=C(C#N)C1c1cc(OC)ccc1OC` (stereo not drawn), the inhibition was 9.18%.

With `Oc1ccc2ccc3cccc[n+]3c2c1`, the inhibition was 120% [fluorescence artefact?] (active).

For the molecule `N#CCSc1nc2c(c(=O)n1Cc1ccccc1)C1(CCCC1)Cc1ccccc1-2`, the inhibition was 23.3%.

`COc1ccc(C2C=C(c3ccc(Br)cc3)Nc3nc(NS(C)(=O)=O)nn32)cc1` (stereo not drawn): the inhibition is 83.2% [fluorescence artefact?] (active).

On to `Cc1ccc(-c2nnc(-n3nnc4ccccc43)c3ccccc23)cc1`, for which the inhibition is -4.36%.

For the molecule `COc1cccc2c1OCC(C(=O)NCc1ccc(Cl)cc1Cl)=C2`, the inhibition was 10.5%.

For the molecule `O=C(c1ccc2c(c1)OCO2)N1CCOCC1`, the inhibition is 2.74%.

For `CCCCCCNC(=O)CSc1nccn1Cc1ccccc1`, the inhibition was 1.79%.

With `O=C(CN1C(=O)NC2(CCCC2)C1=O)Nc1ccc(F)c(F)c1F`, the inhibition is 6.86%.

Regarding `Cc1cc(=O)oc(C)c1C(=O)Nc1cnc2ccccc2c1`, the inhibition was 53% (active).

For `CN1/C(=c2/s/c(=C3/C(=O)N(c4ccccc4)NC3=Nc3ccccc3)n(C)c2=O)C(C)(C)c2ccccc21`, the inhibition is 96.1% [fluorescence artefact?] (active).

On to `CCOC(=O)c1cc(C#N)c(N2CCCCC2)nc1-c1ccccc1`, for which the inhibition was 14.6%.

As to `CCOCc1nnc(NC(=O)CSc2ccc(C)cc2)s1`, the inhibition was 6.99%.

As to `CC1CN(c2nc(-c3ccccc3)nnc2-c2ccccc2)CC(C)O1` (stereo not drawn), the inhibition was 8.23%.

`Cc1cccc(CSc2nnc(NC(=O)CSc3nnc(C)s3)s2)c1`: the inhibition was 2.97%.

As to `CC(=O)c1cc(NC(=O)c2ccccc2)c(=O)oc1/C=C/N(C)C`, the inhibition is 119% [fluorescence artefact?] (active).

On to `Cc1cccc(N(C(=O)c2ccc(CN3CCOCC3)o2)C(C(=O)NC2CCCCC2)c2ccc(F)cc2)c1` (stereo not drawn), for which the inhibition is 0.55%.

On to `O=C(O)c1ccccc1NC(=S)NC(NC(=O)c1ccccc1[N+](=O)[O-])C(Cl)(Cl)Cl` (stereo not drawn), for which the inhibition is -3.09%.

Take `CCCCSc1[nH]c(=O)c(C(=O)OCC)cc1C#N`: the inhibition is 0.71%.

Regarding `N#C/C(=C(/O)Cc1cccc2ccccc12)c1nc2ccccc2s1`, the inhibition was 3.55%.

As to `COc1ccc(C2CC(c3ccc(C)cc3)Nc3nc(N)nn32)cc1` (stereo not drawn), the inhibition is 3.26%.

With `C=C(Cl)COC(=O)C1C2C=CC(C2)C1C(=O)O` (stereo not drawn), the inhibition is 3.94%.

Regarding `CCOc1ccc(NC(=O)N(CC(C)C)CC(C)C)cc1`, the inhibition is 7.89%.

For `CCOCN(C(=O)Cn1c(C(C)O)nc2ccccc21)c1c(C)cccc1CC` (stereo not drawn), the inhibition was 2.37%.

On to `CN(c1ccccc1)c1ccc(/C=c2\s/c(=C(/C#N)C(=O)C(C)(C)C)n(Cc3ccco3)c2=O)cc1`, for which the inhibition is 117% [fluorescence artefact?] (active).

As to `CCCNC(=O)c1c(N)n(-c2ccc(S(N)(=O)=O)cc2)c2nc3ccccc3nc12`, the inhibition was 1.66%.

For the molecule `CC(=O)Nc1cccc(/C(C)=N/NC(=O)c2ccccc2Cl)c1`, the inhibition was -0.39%.

As for `N#Cc1c(N)n(CCOC(=O)c2ccc(Cl)cc2)c2nc3ccccc3nc12`, the inhibition was 7.97%.

Consider `CCOC(=O)c1sc(C)c2c1NC(C)(c1cccc3ccccc13)NC2=O` (stereo not drawn), for which the inhibition was 18.2%.

Consider `CCCCCCn1c(CN2CCCC(C)C2)nc2c1c(=O)n(C)c(=O)n2C` (stereo not drawn), for which the inhibition is 7.64%.

As for `CC(C)(C)n1nnnc1C(c1ccc(Cl)cc1)N1CCSCC1` (stereo not drawn), the inhibition was 3.16%.

Regarding `COc1cccc(C(=O)c2cc3ccc(O)cc3oc2=O)c1`, the inhibition is 2.17%.

For the molecule `CCOCC(=O)Nc1sc2c(c1C(=O)OCC)CCCC2`, the inhibition was 10.1%.

As for `COCc1cc(C)nc2sc(C(=O)NC3CCCCC3)c(N)c12`, the inhibition is 12.8%.

In the case of `CCOC(=O)CSc1ncc(-c2cccc(Cl)c2)cn1`, the inhibition is 8.5%.

For `O=C1COc2ccc(NC(=O)N3CCN(c4ccc(F)cc4)CC3)cc2N1`, the inhibition was 5.12%.

In the case of `CCCCN(CC)CCCNC(=O)CS(=O)(=O)Cc1nc(-c2cccc(OC)c2)oc1C`, the inhibition is -1.81%.

`CCOC(=O)c1cc(NC(=O)c2ccc(Cl)cc2)c(=O)oc1-c1ccccc1`: the inhibition was 10.3%.

With `COc1cc(C(=O)OC(C)C(=O)NCC2CCCCC2)cc(NC(=O)c2ccco2)c1OC` (stereo not drawn), the inhibition was -0.95%.

On to `CCOC(=O)c1c(C)oc2cc(Br)c(OCC(N)=O)cc12`, for which the inhibition is -5.76%.

Turning to `Cc1cccn2c(=O)c(/C=C3\SC(=S)N(CC(C)C)C3=O)c(NCCCOC(C)C)nc12`, the inhibition is 73.4% (active).

Regarding `CC(CO)N1CCS(=O)(=O)CC1` (stereo not drawn), the inhibition is 4.13%.

As for `O=C(C1=C(O)C(=O)N(Cc2ccccc2)C1c1ccco1)c1ccco1` (stereo not drawn), the inhibition was 0.29%.

Turning to `O=C(NCCOc1ccccc1)c1ccccc1`, the inhibition was 7.52%.

Turning to `CC(C)C[C@@H](N)c1nnc(SCC(=O)c2ccc(Cl)cc2)o1`, the inhibition is 6.78%.

Turning to `CN1/C(=C\C(=O)c2oc3ccccc3c2N)C(C)(C)c2ccccc21`, the inhibition was 6.51%.

In the case of `Cc1ccc(S(=O)(=O)Nc2nc3ccccc3nc2N2CCc3ccccc3C2)cc1`, the inhibition is 6.67%.

In the case of `COc1ccc(CCNC(=S)NC(=O)/C=C/c2ccc(C)cc2)cc1OC`, the inhibition is -2.76%.

With `CCOC(=O)c1[nH]c2ccccc2c1N=C(C)N(CC)CC`, the inhibition is 65% (active).

On to `N#C/C(=C(/O)COc1cccc2ccccc12)c1nc2ccccc2[nH]1`, for which the inhibition is 8.41%.

Turning to `Cc1cc(OCCOc2cccc3cccnc23)c(C)cc1Cl`, the inhibition was 17.3%.

For `CCN(CC)C(=O)CSc1ncnc2c1cnn2-c1ccccc1`, the inhibition was 9.25%.

For the molecule `CCOC(=O)c1cnn(Cc2ccccc2Cl)c1N`, the inhibition was 3.78%.

Consider `COc1cc(C(=O)NC(=S)NCc2ccco2)cc(OC)c1OC`, for which the inhibition is -0.1%.

As to `Cc1nn(C)c(Oc2ccccc2)c1[N+](=O)[O-]`, the inhibition is 4.97%.

Consider `CC/S(CC1CC1(Cl)Cl)=N\S(=O)(=O)c1ccc(C)cc1` (stereo not drawn), for which the inhibition was -0.12%.

In the case of `COc1ccc(-c2nn(C)c(=O)c3ccccc23)cc1NC(=O)COc1ccccc1`, the inhibition is 0.74%.

For the molecule `COc1ccc(Nc2nc(=O)[nH]nc2C)cc1`, the inhibition was 4.41%.

Turning to `Cc1ccccc1N/N=C/c1ccc(N2CCOCC2)cc1`, the inhibition is 6.17%.

Take `Cc1noc(C)c1C(=O)OCC(=O)/C=C1\N(C)c2ccccc2C1(C)C`: the inhibition is 2.24%.

As for `Cc1ccc2nc(Nc3ccccc3O)nc(-c3ccccc3)c2c1`, the inhibition is 9.78%.

Turning to `CC(=O)c1ccc(S(=O)(=O)N2CCN(c3nc4c(C)c(C)ccc4cc3C#N)CC2)cc1`, the inhibition is 9.9%.

Regarding `O=C1CSC(c2ccccc2)N1c1nc(-c2ccc(Cl)cc2Cl)cs1` (stereo not drawn), the inhibition is 11.2%.
